Assay outcomes as filed in PubChem.
KCNQ1 block: blocks the human KCNQ1 potassium channel. P51787. CHO-K1 KCNQ1, FluxOR thallium flux fluorescence; active compounds read high. B-score at 10 µM. 310,000 tested, 1.3% active;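 active = compounds whose thallium flux B-score, printed positive for inhibition, exceeds three library SD while starting fluorescence stays within three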;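 note: channel opened by potassium depolarization with thallium stimulus after 20 min compound exposure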
KCNK9 inh: blocks the human KCNK9 two-pore domain potassium channel | HEK293 KCNK9, FluxOR thallium flux fluorescence; active compounds read low | B-score at 10 µM | AID 488922 | Q9NPC2 | 310,000 tested, 1.2% active;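 active = ratio B-score over 3 SD below the library mean, with starting fluorescence within 5 SD of its mean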;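 note: negative B-score means less thallium flux so channel inhibition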
Kir21 block: blocks the mouse Kir2.1 inward-rectifier potassium channel | 310,000 tested, 0.85% active | HEK293-Kir2.1, FluxOR thallium flux fluorescence; active compounds read low | AID 1672 | B-score at 10 µM;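 active = fluorescence ratio B-score at or below minus 3 SD of library scores, with starting-brightness B-score within 2 SD, cut at about -4.2 in these data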;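 note: channel flux triggered by added potassium and thallium sulfate stimulus; B-score of peak minus minimum fluorescence over baseline after thallium stimulus; more negative B-score means stronger Kir2.1 block with less thallium influx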
KCNK3 block: human KCNK3 channel inhibition, primary screen | O14649 | CHO-KCNK3 thallium flux, FluxOR fluorescence; active compounds read low | B-score at 10 µM | 340,000 tested, 0.84% active | AID 602410;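 active = B-score under library mean minus 4 SD, starting fluorescence ratio at most library mean plus 5 SD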;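 note: more negative B-score means stronger inhibition of thallium flux through KCNK3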
hERG protect: shields human hERG channel from block by proarrhythmic agents. CHO-hERG, FluxOR thallium flux, dofetilide IC70 present. activation (rescue from dofetilide block), less the hit threshold, % at 10 µM. 310,000 tested, 0.51% active;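 active = activation above the mean of controls blocked by dofetilide plus 5 SD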;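 note: thallium influx through hERG after potassium depolarization seen as dye fluorescence rise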
KCNQ1 act: potentiators or activators of human KCNQ1 potassium channel; CHO-K1 KCNQ1, thallium flux FluxOR fluorescence; active compounds read high; B-score at 10 µM; P51787; 310,000 tested, 0.35% active;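 active = fluorescence ratio B-score, a plate-corrected score, at least three library SD, with initial intensity B-score within 5 SD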
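Assay system: CHO-K1 cells stably expressing KCNQ1. Medium: assay buffer for compound exposure, DMSO matched across wells. Timing: 37 °C overnight plating, 90-min dark dye load, 20-min compound pretreatment. Signal: kinetic FluxOR fluorescence, 10 s baseline plus 110 s post-stimulus.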
KCNK9 inh conf: human KCNK9 inhibitor confirmation; AID 492992; inhibition, % at 10 µM; HEK293 KCNK9 cells, FluxOR thallium flux fluorescence; 4,900 tested, 43% active; shares compounds with KCNK9 inh;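 active = thallium signal inhibited by more than 5 SD of the compound-free buffer control wells, on both duplicate plates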
Kir2-1 spec: tests whether KCNK9 modulators also affect mouse Kir2.1; shares compounds with KCNK9 inh; Kir2.1 cells, FluxOR thallium flux fluorescence; inhibition, % at 10 µM; 4,900 tested, 4% active; AID 492993;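 active = thallium signal drop more than 5 SD beyond the mean of the no-compound control wells, seen in both duplicate plates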;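 note: signal is fluorescence rise after thallium addition divided by baseline fluorescence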
HEK293 Tl ctr: non-induced cell nonspecific activity of KCNK9 modulators. shares compounds with KCNK9 inh. non-induced KCNK9-HEK293, FluxOR thallium flux. inhibition, % at 10 µM. 4,900 tested, 40% active. AID 492997;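 active = thallium signal drop beyond 5 SD of the untreated control mean, on both duplicate plates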
Numbers stand for hits; 0 = inactive; - = no result shown. Compounds with a hit are over-represented: about 3.8% of the library has one in this group of screens.

SMILES	KCNQ1 block	KCNK9 inh	Kir21 block	KCNK3 block	hERG protect	KCNQ1 act	KCNK9 inh conf	Kir2-1 spec	HEK293 Tl ctr
CN(Cc1cnn(-c2ccc(F)cc2)c1)Cc1nc(Cc2ccccc2)no1	0	0	0	0	0	0	0	0	0
O=C(NCc1nc2ccccc2[nH]1)c1ccc(Cl)c(S(=O)(=O)N2CCCC2)c1	0	0	0	0	0	0	-	-	-
O=C(Cn1cnc2ccccc2c1=O)Nc1nnc(SCc2ccccc2)s1	0	0	0	0	0	0	-	-	-
C=CCOc1c(CNc2ccc(S(N)(=O)=O)cc2)cccc1OC	0	0	0	0	0	0	-	-	-
COc1ccc(CN(C)C(=O)c2ccccc2Sc2ccccc2C#N)cc1OC	0	0	0	0	0	0	-	-	-
CC(/C=N/NC(=O)CSc1ccccn1)=C\c1ccc(C(C)C)cc1	0	-12.9	0	0	0	0	59.0%	0	37.0%
COC(=O)c1sc(-c2ccc(C(C)(C)C)cc2)cc1NC(=O)CSCC(=O)O	0	0	0	0	0	0	0	0	0
O=C(Nc1cccc(-c2nnc(-c3ccccc3)o2)c1)c1ccco1	0	0	0	0	0	0	-	-	-
Cc1cc(-c2ccccc2)nc(N/N=C/c2ccc(O)cc2O)n1	0	-15.3	0	0	0	0	75.0%	0	33.0%
Clc1ccccc1-c1ccc(CN2CCN(c3ccccc3)CC2)o1	0	0	0	0	0	0	0	0	0
Cc1cc(C)c(S(=O)(=O)c2c(C)cccc2C)c(OCC(C)C)n1	0	-9.89	0	0	0	0	59.0%	0	42.5%
COc1ccc(S(=O)(=O)N2CCN(C/C=C/c3ccccc3)CC2)cc1F	0	0	0	0	0	0	0	0	0
COc1ccc(CC(=O)N2N=C(C)CC2(O)c2cccnc2)cc1OC (configuration not stated)	0	0	0	0	0	0	-	-	-
CCN(Cc1ccccc1)S(=O)(=O)c1ccccc1Br	-	-	-	0	-	-	-	-	-
O=C(Nc1sc2c(c1C(=O)NCc1ccco1)CCCC2)c1ccc2c(c1)OCO2	0	-10	0	0	0	0	42%	0	0
COc1ccc(Cl)cc1-c1csc(N)n1	0	0	0	0	0	0	-	-	-
Cc1nc(SCCC(C)C)c([N+](=O)[O-])[nH]1	0	0	0	0	0	0	-	-	-
Cc1cccc(NC(=S)NC(=O)C(c2ccccc2)c2ccccc2)n1	0	0	0	0	0	0	-	-	-
C=CCCC(=O)Nc1nc(C)c(-c2csc(Nc3cc(OC)ccc3OC)n2)s1	0	-8.7	0	0	0	0	56%	0	28%
O=C1C(Cc2ccccc2)Nc2ncnc(N3CCc4ccccc4C3)c2N1Cc1ccccc1 (configuration not stated)	-	-	-	0	-	-	-	-	-
CCC1(CC(C)C)SC(N)=NC1=O (configuration not stated)	-	-	-	0	-	-	-	-	-
CC1(C)SC(=S)N(/N=C/c2cccnc2)C1N(O)C(=O)Nc1ccccc1 (configuration not stated)	0	0	0	0	0	0	-	-	-
Cc1cc(NC(=O)Cn2nc(-c3cccs3)ccc2=O)cc(C)c1Br	0	-8.3	0	0	0	0	36%	0	26%
Cc1ccc(/C=N/n2cnc3sc(C)c(C)c3c2=O)o1	0	0	0	0	0	0	0	0	0
Cc1nc(N2CCCCC2C)c2c(C)c(C(=O)Nc3ccccc3C(F)(F)F)sc2n1 (configuration not stated)	9	-14	0	0	0	0	55%	0	42%
